This note sets out measurements from ChEMBL document CHEMBL4354871, “Discovery of Selective Small Molecule Degraders of BRAF-V600E” (J Med Chem, 2020).

Active and inactive are the calls of the source. No cut-off for these calls is given here.

Data set [1] relates to A-375. In words: Cytotoxicity in human A375 cells assessed as reduction in cell viability by Cell-titer-Lumi assay. The format is functional, cell-based. Summed up:
(§1)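 Cells grown in DMEM with 10% FBS at 37 °C, 5% CO2. Seeded at 2000 cells/well, then treated across a 12-point serial dilution. Viability read after three days by CellTiter-Lumi luminescence. IC50 obtained by nonlinear least-squares regression of dose-response curves. Lines STR-authenticated and mycoplasma-free.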

The test system of a further data set is HT-29. Kind of data set: Cytotoxicity in human HT-29 cells assessed as reduction in cell viability by Cell-titer-Lumi assay. Type of data set: functional, cell-based. Summed up: as §1
The test system of data set [2] is Protein cereblon/Serine/threonine-protein kinase B-raf (Homo sapiens), P15056+Q96SW2 [V600E]. Kind of data set: Protac activity at CRBN/BRAF V600E mutant in human A375 cells assessed as reduction in BRAF V600E mutant-mediated ERK phosphorylation at 1 to 1000 nM incubated for 2 hrs by immunoblotting. Type of data set: cell-based. (Immunoblotting shows a protein as a band on a membrane.)

For data set [3], the target named is Serine/threonine-protein kinase B-raf (Homo sapiens, UniProt P15056, V600E). In words: Binding affinity to DNA-tagged BRAF (unknown origin) V600E mutant by KINOMEscan assay.
A further data set relates to HaCaT. Kind of data set: Cytotoxicity in human HaCaT cells assessed as reduction in cell viability at 10 nM to 10 uM by Cell-titer-Lumi assay. The format is cell-based. Summed up: as §1
The test system of the next data set is IMR-90. In words: Cytotoxicity in human IMR90 cells assessed as reduction in cell viability at 10 nM to 10 uM by Cell-titer-Lumi assay. Conditions: imr-90, 10 nM to 10 uM. Type of data set: cell-based. In short, it runs like this: as §1
Data set [4] relates to Protein cereblon/Serine/threonine-protein kinase B-raf (Homo sapiens), P15056+Q96SW2 [V600E]. Kind of data set: Protac activity at CRBN/BRAF V600E mutant in human A375 cells assessed as induction of BRAF V600E mutant degradation at 500 nM incubated for 6 hrs after 1 hr pre-treatment with 20 uM proteasome inhibitor MG132 by immunoblotting.
Data set [5] deals with T1, Protein cereblon/Serine/threonine-protein kinase B-raf (Homo sapiens) (UniProt P15056+Q96SW2). Kind of data set: Protac activity at CRBN/BRAF in human A549 cells assessed as induction of BRAF degradation at 15 to 1000 nM incubated for 16 hrs by immunoblotting. The format is cell-based. Summed up: (§2)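 A549 cells carrying wild-type BRAF (DMEM, 10% FBS) were treated with DMSO or a 3-fold serial dilution of compound for 16 h. BRAF was read by immunoblotting: RIPA lysis, BCA protein assay, SDS-PAGE, anti-BRAF antibody with α-tubulin as loading control, ECL detection and densitometric quantitation.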

The subject of data set [6] is Protein cereblon/Serine/threonine-protein kinase B-raf (Homo sapiens), P15056+Q96SW2 [V600E]. In words: Protac activity at CRBN/BRAF V600E mutant in human A375 cells assessed as reduction in BRAF V600E mutant-mediated ERK phosphorylation at 1 to 1000 nM incubated for 16 hrs by immunoblotting. The format is cell-based. Summed up:
(§3)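 A375 cells (BRAF-V600E, DMEM with 10% FBS, 37 °C, 5% CO2) were exposed to DMSO or a serial dilution of degrader for 16 h. Cells were lysed in cold RIPA with protease and phosphatase inhibitors, protein was measured by BCA, and samples were run on SDS-PAGE. Blots were probed for BRAF, p-ERK1/2 and α-tubulin, detected by ECL, and bands were quantitated.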

Data set [7] shares this test system. Kind of data set: Protac activity at CRBN/BRAF V600E mutant in human A375 cells assessed as induction of BRAF V600E mutant degradation at 500 nM incubated for 6 hrs after 1 hr pre-treatment with 200 nM proteasome inhibitor bortezomib by immunoblotting.
Data set [8] has the same test system. Kind of data set: Protac activity at CRBN/BRAF V600E mutant in human A375 cells assessed as induction of BRAF V600E mutant degradation at 500 nM incubated for 6 hrs after 1 hr pre-treatment with 1 uM NEDD8-activating enzyme inhibitor […] by immunoblotting.
For another data set, the system named is WI-38. In words: Cytotoxicity in human WI38 cells assessed as reduction in cell viability at 10 nM to 10 uM by Cell-titer-Lumi assay. Conditions: wi-38, 10 nM to 10 uM. The format is cell-based. In short, it runs like this: as §1
The test system of data set [9] is A-375. Kind of data set: Inhibition of colony formation in human A375 cells at 40 to 1000 nM incubated for 7 days by crystal violet staining based assay. The format is functional, cell-based. In short, it runs like this: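 A375 plated at 200 cells/well, dosed the following day with DMSO or compound. After seven days, cells fixed and stained with 0.5% crystal violet, and colonies counted. Data as mean ± SD; Student's t-test against corresponding control groups.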

Data set [10] has as its system Protein cereblon/Serine/threonine-protein kinase B-raf (Homo sapiens), P15056+Q96SW2 [V600E]. In words: Protac activity at CRBN/BRAF V600E mutant in human A375 cells assessed as induction of BRAF V600E mutant degradation at 1 to 1000 nM incubated for 16 hrs by immunoblotting. Type of data set: cell-based. Summed up: as §3
Data set [11] shares this test system. Kind of data set: Protac activity at CRBN/BRAF V600E mutant kinase domain (unknown origin) expressed in human A375 cells assessed as induction of BRAF V600E mutant degradation at 1 to 1000 nM incubated for 16 hrs by immunoblotting. The format is cell-based. Summed up:
(§4)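 A375 lines stably expressing the BRAF-V600E or wild-type BRAF kinase domain were made by lentiviral transduction and kept in 1 µg/mL puromycin. They were treated with DMSO or a 3-fold serial dilution of compound for 16 h. Kinase-domain levels were read by immunoblotting of RIPA lysates with ECL and band quantitation.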

Data set [12] has as its target T2, Serine/threonine-protein kinase B-raf (Homo sapiens, UniProt P15056). In words: Binding affinity to DNA-tagged BRAF (unknown origin) by KINOMEscan assay.
Data set [13] has as its target T1, Protein cereblon/Serine/threonine-protein kinase B-raf (Homo sapiens). In words: Protac activity at CRBN/BRAF kinase domain (unknown origin) expressed in human A375 cells assessed as induction of BRAF degradation at 1 to 1000 nM incubated for 16 hrs by immunoblotting. The format is cell-based. In short, it runs like this: as §4
Data set [14] relates to Protein cereblon/Serine/threonine-protein kinase B-raf (Homo sapiens), P15056+Q96SW2 [V600E]. Kind of data set: Protac activity at CRBN/BRAF V600E mutant in human A375 cells assessed as induction of BRAF V600E mutant degradation at 500 nM incubated for 6 hrs after 1 hr pre-treatment with 10 uM pomalidomide by immunoblotting.
The target in data set [15] is T1, Protein cereblon/Serine/threonine-protein kinase B-raf (Homo sapiens). Kind of data set: Protac activity at CRBN/BRAF in human A549 cells assessed as induction of BRAF degradation at 1 to 1000 nM incubated for 16 hrs by immunoblotting. The format is cell-based. Summed up: as §2
The target in data set [16] is T2, Serine/threonine-protein kinase B-raf. Kind of data set: Potency index, ratio of Kd for vemurafenib to Kd of test compound for binding affinity to DNA-tagged BRAF (unknown origin) by KINOMEscan assay.
Data set [17] relates to Serine/threonine-protein kinase B-raf (Homo sapiens), P15056 [V600E]. In words: Potency index, ratio of Kd for vemurafenib to Kd of test compound for binding affinity to DNA-tagged BRAF (unknown origin) V600E mutant by KINOMEscan assay.
Serine/threonine-protein kinase B-raf (Homo sapiens), P15056 [V600E], sequence (P15056 whole entry V600E): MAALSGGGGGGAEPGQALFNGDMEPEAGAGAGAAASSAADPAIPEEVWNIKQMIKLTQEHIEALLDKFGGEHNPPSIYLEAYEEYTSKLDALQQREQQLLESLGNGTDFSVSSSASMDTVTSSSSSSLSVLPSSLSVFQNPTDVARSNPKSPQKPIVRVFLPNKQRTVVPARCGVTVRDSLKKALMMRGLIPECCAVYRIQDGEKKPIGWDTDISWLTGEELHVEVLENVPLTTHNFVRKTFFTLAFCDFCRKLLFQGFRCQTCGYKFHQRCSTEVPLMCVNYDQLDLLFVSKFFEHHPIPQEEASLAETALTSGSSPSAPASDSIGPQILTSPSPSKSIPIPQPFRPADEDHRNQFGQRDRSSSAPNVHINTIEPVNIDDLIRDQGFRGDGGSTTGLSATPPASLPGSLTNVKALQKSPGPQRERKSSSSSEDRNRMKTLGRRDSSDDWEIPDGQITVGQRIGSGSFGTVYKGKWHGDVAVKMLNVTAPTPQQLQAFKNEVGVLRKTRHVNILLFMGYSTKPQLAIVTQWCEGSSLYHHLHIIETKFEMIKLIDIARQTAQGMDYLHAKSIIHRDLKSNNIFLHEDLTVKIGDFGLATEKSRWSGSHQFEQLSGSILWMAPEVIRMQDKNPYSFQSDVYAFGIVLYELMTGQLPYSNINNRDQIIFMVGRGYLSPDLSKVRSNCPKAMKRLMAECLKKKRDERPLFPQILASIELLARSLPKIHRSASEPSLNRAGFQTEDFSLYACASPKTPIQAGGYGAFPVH

Serine/threonine-protein kinase B-raf (Homo sapiens, UniProt P15056, V600E), sequence (P15056 2-766 V600E limits assumed): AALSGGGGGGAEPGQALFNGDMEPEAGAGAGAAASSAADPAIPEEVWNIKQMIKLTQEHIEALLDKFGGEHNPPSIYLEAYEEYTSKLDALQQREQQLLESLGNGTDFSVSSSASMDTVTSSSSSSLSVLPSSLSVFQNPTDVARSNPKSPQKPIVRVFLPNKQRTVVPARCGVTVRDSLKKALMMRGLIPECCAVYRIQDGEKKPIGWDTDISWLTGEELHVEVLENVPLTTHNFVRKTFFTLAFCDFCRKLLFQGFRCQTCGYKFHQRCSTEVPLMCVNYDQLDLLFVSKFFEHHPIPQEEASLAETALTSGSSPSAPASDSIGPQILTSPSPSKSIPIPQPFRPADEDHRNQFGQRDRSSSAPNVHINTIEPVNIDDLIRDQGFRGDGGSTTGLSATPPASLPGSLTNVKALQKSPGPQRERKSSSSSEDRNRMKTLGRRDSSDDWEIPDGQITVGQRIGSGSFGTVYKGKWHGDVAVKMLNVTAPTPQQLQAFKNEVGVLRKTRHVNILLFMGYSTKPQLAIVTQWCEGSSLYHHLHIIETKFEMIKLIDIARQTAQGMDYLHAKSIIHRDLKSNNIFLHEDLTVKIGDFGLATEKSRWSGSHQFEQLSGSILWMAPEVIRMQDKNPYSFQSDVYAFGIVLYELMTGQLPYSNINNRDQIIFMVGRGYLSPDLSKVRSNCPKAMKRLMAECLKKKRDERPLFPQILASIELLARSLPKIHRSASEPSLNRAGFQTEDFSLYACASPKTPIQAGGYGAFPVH
T1 sequence (P15056 whole entry, looked up): as the sequence (P15056 whole entry V600E) above, with E600V counted along it
T1 sequence (Q96SW2 whole entry, looked up): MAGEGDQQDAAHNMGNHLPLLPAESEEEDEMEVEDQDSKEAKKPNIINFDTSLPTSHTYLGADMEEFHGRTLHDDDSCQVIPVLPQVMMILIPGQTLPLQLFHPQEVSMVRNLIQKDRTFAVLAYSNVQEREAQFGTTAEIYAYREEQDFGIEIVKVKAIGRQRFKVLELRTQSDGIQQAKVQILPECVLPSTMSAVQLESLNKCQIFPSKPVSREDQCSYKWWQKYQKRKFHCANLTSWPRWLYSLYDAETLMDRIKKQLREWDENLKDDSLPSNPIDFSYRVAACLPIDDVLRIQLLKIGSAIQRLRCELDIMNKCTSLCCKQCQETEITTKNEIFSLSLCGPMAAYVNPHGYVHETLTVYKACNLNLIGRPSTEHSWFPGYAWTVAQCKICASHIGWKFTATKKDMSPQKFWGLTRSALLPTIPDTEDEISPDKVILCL
T2 sequence (P15056 whole entry, the tested form may be a part): as the sequence (P15056 whole entry V600E) above, with E600V counted along it

A word on the IC50: it is the concentration that gives 50% inhibition. Consider `CCCS(=O)(=O)Nc1ccc(F)c(C(=O)c2c[nH]c3ncc(-c4ccc(Cl)cc4)cc23)c1F` [VEMURAFENIB], for which the IC50 amounted to 0.116 µM in the data set with A-375 [1] and 0.164 µM in the data set on HT-29.

In general, Kd refers to the constant that tells how readily two partners part at equilibrium. A high value points to lower affinity. As for `CCCS(=O)(=O)Nc1ccc(F)c(-n2cc(-c3cncnc3)c3nc(N(C)C4CCN(C(=O)CCOCCOCCOCCNc5cccc6c5C(=O)N(C5CCC(=O)NC5=O)C6=O)CC4)ccc32)c1F` (centres undefined), the result in data set [2] and in [11] was Active. For the same molecule, the Kd in data set [3] was 0.002 µM; in data set [12] it was 0.0024 µM. Moreover, the Activity entry in the data set on HaCaT was “Non-Toxic”; in the data set on IMR-90, “Non-Toxic”; in data set [6] it was “Dose-dependent effect”; with WI-38, “Non-Toxic”; in data set [10], “Dose-dependent effect”. For the same molecule, the outcome in [4], in data set [5], in [7], in data set [8], in [13] and in data set [14] was inactive. Also, the 50% inhibitory concentration (IC50) in the data set with A-375 [1] is 0.0465 µM; in the data set with HT-29, 0.051 µM. Besides, in the data set with A-375 [9], the inhibition result is “Active”.

For `CCCS(=O)(=O)Nc1ccc(F)c(C(=O)c2c[nH]c3ncc(-c4ccc(CNC(=O)CCCCNc5ccc6c(c5)C(=O)N(C5CCC(=O)NC5=O)C6=O)cc4)cc23)c1F` (centres undefined), the values for the Kd in [3] and in data set [12] were 0.0144 µM and 0.0095 µM, respectively. Further, the outcome in data set [15], in [4], in data set [7], in data set [8], in data set [13] and in data set [14] was inactive. The Activity result was “Non-Toxic” with HaCaT; “Non-Toxic” in the data set with IMR-90; “Dose-dependent effect” in [6]; “Non-Toxic” with WI-38; “Dose-dependent effect” in [10]. Also, the Ratio in [16] and in data set [17] was 4 to 5 throughout. In addition, the figures for the IC50 with A-375 [1] and in the data set on HT-29 were 0.5 µM and 0.124 µM, respectively. Besides, in the data set with A-375 [9], the inhibition result is “Active”. Further, in [11], the outcome was Active.

Regarding `CCCS(=O)(=O)Nc1ccc(F)c(C(=O)c2c[nH]c3ncc(-c4ccc(CNC(=O)CCCCNc5ccc6c(c5)C(=O)N(C5CCC(=O)N(C)C5=O)C6=O)cc4)cc23)c1F` (centres undefined), the Kd came to 0.0073 µM in [3] and 0.0051 µM in data set [12]. The Activity result in the data set on HaCaT, with IMR-90 and with WI-38 was “Non-Toxic” each time. The IC50 is 0.492 µM in the data set on A-375 [1] and 0.459 µM with HT-29. Moreover, in [10], the outcome was inactive.

Take `CCCS(=O)(=O)Nc1ccc(F)c(-n2cc(-c3cncnc3)c3nc(N(C)C4CCN(CC)CC4)ccc32)c1F` [XP-102]: the Kd in [3] amounted to 0.00033 µM; in [12], 0.00037 µM. For the same molecule, the results for the IC50 with A-375 [1] and with HT-29 were 0.0063 µM and 0.0017 µM, respectively.

For the molecule `CCCS(=O)(=O)Nc1ccc(F)c(-n2cc(-c3cncnc3)c3nc(N(C)C4CCN(C(=O)CCOCCOCCOCCNc5cccc6c5C(=O)N(C5CCC(=O)N(C)C5=O)C6=O)CC4)ccc32)c1F` (centres undefined), the Kd was determined as 0.0027 µM in data set [3] and 0.0026 µM in [12]. Also, the Activity result with HaCaT, in the data set on IMR-90 and in the data set on WI-38 was “Non-Toxic” in each case. Also, the IC50 was found to be 0.19 µM with A-375 [1] and 0.348 µM in the data set with HT-29. Further, the result in data set [10] was inactive.
